Reference: ChEMBL document CHEMBL3526062, “Role of human UDP-glucuronosyltransferases in the biotransformation of the triazoloacridinone and imidazoacridinone antitumor agents C-1305 and C-1311: highly selective substrates for UGT1A10” (Drug Metab Dispos, 2012)

Key:
[1] = target: T1, UDP-glucuronosyltransferase 1A1 (Homo sapiens, UniProt P22309); assay: Drug metabolism assessed as human recombinant UGT1A1-mediated compound formation treated with C-1305 for 60 mins by ESI-MS/UV-vis spectroscopy in presence of 3 mM UDP-GlcUA; type: ADME; settings: recombinant enzyme, 1 h
T1 sequence (P22309 whole entry): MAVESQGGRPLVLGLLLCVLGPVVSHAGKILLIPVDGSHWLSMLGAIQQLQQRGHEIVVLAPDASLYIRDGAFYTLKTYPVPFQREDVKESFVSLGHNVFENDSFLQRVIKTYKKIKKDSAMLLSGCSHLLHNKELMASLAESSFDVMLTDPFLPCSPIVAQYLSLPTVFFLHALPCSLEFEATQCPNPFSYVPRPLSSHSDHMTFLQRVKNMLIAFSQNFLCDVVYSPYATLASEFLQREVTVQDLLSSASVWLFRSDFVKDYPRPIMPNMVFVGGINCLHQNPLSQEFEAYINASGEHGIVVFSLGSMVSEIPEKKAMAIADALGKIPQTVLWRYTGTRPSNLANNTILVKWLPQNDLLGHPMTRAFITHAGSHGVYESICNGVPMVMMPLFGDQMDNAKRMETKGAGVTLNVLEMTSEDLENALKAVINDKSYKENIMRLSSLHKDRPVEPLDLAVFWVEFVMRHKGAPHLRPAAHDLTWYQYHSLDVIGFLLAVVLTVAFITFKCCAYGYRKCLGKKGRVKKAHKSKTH
In short: (§1)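 Recombinant human UGT1A1 or UGT1A9 (5 μg protein), or single-donor human liver or intestinal microsomes (20 μg), incubated in Tris-HCl pH 7.4 with 5 mM MgCl2, 5 mM saccharolactone, 2% DMSO and 100 or 200 μM substrate. Started with UDP-GlcUA, 60 min at 37°C, in triplicate. Product identified by HPLC with positive-ion ESI-MS and UV/Vis spectra, and confirmed by β-glucuronidase hydrolysis.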

[2] = Drug metabolism in human intestinal microsomes assessed as metabolite formation treated with C-1305 for 60 mins by ESI-MS/UV-vis spectroscopy in presence of 3 mM UDP-GlcUA; type: ADME, Intestine, Microsome; settings: 1 h; in short: as §1
[3] = target: T2, UDP-glucuronosyltransferase 1A9 (Homo sapiens, UniProt O60656); assay: Activity of human recombinant UGT1A9 expressed in baculovirus-infected Sf9 cells assessed as enzyme-mediated glucuronidation per mg protein at 300 uM after 60 mins by Michaelis-Menten equation in presence of 3 mM UDP-GlcUA; type: ADME; settings: sf9, 1 h
T2 sequence (O60656 whole entry): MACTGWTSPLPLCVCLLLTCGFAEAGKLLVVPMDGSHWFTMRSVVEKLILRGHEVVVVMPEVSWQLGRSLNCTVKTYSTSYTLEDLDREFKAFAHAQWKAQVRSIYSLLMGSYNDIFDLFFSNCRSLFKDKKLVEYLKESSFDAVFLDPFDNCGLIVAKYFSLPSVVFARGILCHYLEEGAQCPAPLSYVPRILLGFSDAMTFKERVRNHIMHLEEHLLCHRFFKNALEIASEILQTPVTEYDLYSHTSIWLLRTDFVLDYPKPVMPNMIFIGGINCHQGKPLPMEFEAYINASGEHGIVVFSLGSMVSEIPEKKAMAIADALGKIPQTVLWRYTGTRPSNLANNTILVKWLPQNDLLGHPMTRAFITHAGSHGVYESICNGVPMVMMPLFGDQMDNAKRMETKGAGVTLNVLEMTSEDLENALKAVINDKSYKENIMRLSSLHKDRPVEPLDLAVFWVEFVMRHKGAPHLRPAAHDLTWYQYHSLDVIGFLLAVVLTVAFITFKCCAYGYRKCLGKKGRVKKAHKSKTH

[4] = target: T3, UDP-glucuronosyltransferase 1A10 (Homo sapiens, UniProt Q9HAW8); assay: Drug metabolism assessed as human recombinant UGT1A10-mediated compound formation treated with C-1305 for 60 mins by ESI-MS/UV-vis spectroscopy in presence of 3 mM UDP-GlcUA; type: ADME; settings: recombinant enzyme, 1 h
T3 sequence (Q9HAW8 whole entry): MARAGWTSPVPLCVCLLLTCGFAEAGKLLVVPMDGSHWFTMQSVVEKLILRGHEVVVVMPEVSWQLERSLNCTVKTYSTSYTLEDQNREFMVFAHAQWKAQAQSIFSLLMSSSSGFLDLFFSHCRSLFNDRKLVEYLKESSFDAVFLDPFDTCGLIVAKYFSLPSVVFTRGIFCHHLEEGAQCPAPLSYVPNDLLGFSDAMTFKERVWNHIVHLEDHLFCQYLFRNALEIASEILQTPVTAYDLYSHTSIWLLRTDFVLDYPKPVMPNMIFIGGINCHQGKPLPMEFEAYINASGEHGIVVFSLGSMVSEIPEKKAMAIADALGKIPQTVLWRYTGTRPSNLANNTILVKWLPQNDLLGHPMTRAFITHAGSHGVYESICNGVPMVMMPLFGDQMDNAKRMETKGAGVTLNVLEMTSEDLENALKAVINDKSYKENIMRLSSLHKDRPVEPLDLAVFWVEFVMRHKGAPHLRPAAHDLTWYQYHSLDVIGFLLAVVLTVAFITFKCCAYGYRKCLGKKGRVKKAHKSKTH
In short: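 His-tagged recombinant human UGT expressed in baculovirus-infected insect cells, levels normalized by anti-His Western blot; 5 μg membrane protein incubated 60 min at 37°C in […] pH 7.4, 5 mM MgCl2, 5 mM saccharolactone, 2% DMSO, substrate 100 or 200 μM; started with UDP-GlcUA; ethanol stop, centrifuged; supernatant by reversed-phase HPLC-UV/ESI-MS; glucuronide confirmed by β-glucuronidase hydrolysis; triplicate.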

[5] = target: T2, UDP-glucuronosyltransferase 1A9; assay: Drug metabolism assessed as human recombinant UGT1A9-mediated compound formation treated with C-1305 for 60 mins by ESI-MS/UV-vis spectroscopy in presence of 3 mM UDP-GlcUA; type: ADME; settings: recombinant enzyme, 1 h; in short: as §1
[6] = target: T3, UDP-glucuronosyltransferase 1A10; assay: Drug metabolism assessed as human recombinant UGT1A10-mediated compound formation treated with C-1311 for 60 mins by ESI-MS/UV-vis spectroscopy in presence of 3 mM UDP-GlcUA; type: ADME; settings: recombinant enzyme, 1 h
In short: (§2)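 Protein (5 μg UGT1A10 or microsomal) incubated with 0.2 mM substrate and 3 mM UDP-GlcUA, 60 min. HPLC on C18 at 25°C with a 15–80% methanol gradient in 0.05 M ammonium formate pH 3.4 at 1 ml/min. ESI positive-ion MS and UV/Vis spectra taken from the peaks. Glucuronide confirmed by 60 min further treatment with 1000 U E. coli β-glucuronidase.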

[7] = target: T2, UDP-glucuronosyltransferase 1A9; assay: Activity of human recombinant UGT1A9 expressed in baculovirus-infected Sf9 cells assessed as enzyme-mediated glucuronidation per mg protein at 235 uM after 60 mins by Michaelis-Menten equation in presence of 3 mM UDP-GlcUA; type: ADME; settings: sf9, 1 h
Liver microsome = assay: Drug metabolism in human liver microsomes assessed as metabolite formation treated with C-1311 for 60 mins by ESI-MS/UV-vis spectroscopy in presence of 3 mM UDP-GlcUA; type: ADME; settings: 1 h; in short: as §2
[8] = target: T2, UDP-glucuronosyltransferase 1A9; assay: Drug metabolism assessed as human recombinant UGT1A9-mediated compound formation treated with C-1311 for 60 mins by ESI-MS/UV-vis spectroscopy in presence of 3 mM UDP-GlcUA; type: ADME; settings: recombinant enzyme, 1 h
[9] = target: T1, UDP-glucuronosyltransferase 1A1; assay: Drug metabolism assessed as human recombinant UGT1A1-mediated compound formation treated with C-1311 for 60 mins by ESI-MS/UV-vis spectroscopy in presence of 3 mM UDP-GlcUA; type: ADME; settings: recombinant enzyme, 1 h

Drug metabolism [1] | Drug metabolism [2] | Drug metabolism [3] [nmol/min/mg] | Drug metabolism [4] | Drug metabolism [5] | Compound | Drug metabolism [6] | Drug metabolism [7] [nmol/min/mg] | Drug metabolism (Liver microsome) | Drug metabolism [8] | Drug metabolism [9]
metabolite_detected | metabolite_detected | 0.15 | metabolite_detected | metabolite_detected | CN(C)CCCNc1ccc2nnn3c4ccc(O)cc4c(=O)c1c23 |  |  |  |  | 
 |  |  |  |  | CCN(CC)CCNc1ccc2ncn3c4ccc(O)cc4c(=O)c1c23 [C-1311] | metabolite_detected | 0.14 | metabolite_detected | metabolite_detected | metabolite_detected
